In ChEMBL document CHEMBL1949606, “Carbonic anhydrase VII is S-glutathionylated without loss of catalytic activity and affinity for sulfonamide inhibitors” (Bioorg Med Chem Lett, 2012):
Each block holds one molecule with its values, some of them ahead of it.

Legend:
Homo sapiens [1] = species on record: Homo sapiens; experiment: Activity of human recombinant carbonic anhydrase 7 C183S/C217S mutant
[2] = Inhibition of human recombinant carbonic anhydrase 7 C183S/C217S mutant using carbon-dioxide as substrate preincubated for 10 mins prior to substrate addition by […]
Method in brief: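 Stopped-flow CO2 hydration by Khalifah's method: 0.2 mM phenol red read at 557 nm, 10 mM HEPES pH 7.5, 0.1 M Na2SO4, CO2 1.7–17 mM, initial rates over 10–100 s. Enzyme preincubated 10 min at room temperature with at least 7 inhibitor concentrations, from 10 mM DMSO-water stock diluted down to 1 nM. Triplicates; Ki by non-linear least-squares fitting.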

[3] = Inhibition of human recombinant carbonic anhydrase 7 C183S/C217S mutant hydrolysis activity using 4-nitrophenyl acetate as substrate preincubated for 10 mins prior to substrate addition by […]
Method in brief: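 Esterase assay with 4-nitrophenyl acetate dissolved in acetonitrile (final MeCN 5%). Buffer: 10 mM HEPES/10 mM Tris pH 7.4 with 0.1 M Na2SO4; enzyme 0.10–5.0 µM. […] Spontaneous hydrolysis subtracted.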

[4] = Inhibition of human recombinant carbonic anhydrase 7 C183S/C217S mutant phosphatase activity using 4-nitrophenyl phosphate as substrate preincubated for 10 mins prior to substrate addition by […]
Method in brief: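 Phosphatase assay with 4-nitrophenyl phosphate at 0.08–5 mM, 25 °C, 4-nitrophenol release read at 405 nm. Buffer: 10 mM HEPES/10 mM Tris pH 7.4 with 0.1 M Na2SO4. Spontaneous hydrolysis subtracted.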

Homo sapiens [5] = species on record: Homo sapiens; experiment: Ratio of Kcat to Km for human recombinant carbonic anhydrase 7 C183S/C217S mutant
[6] = substrate: CC(=O)Oc1ccc([N+](=O)[O-])cc1; experiment: (§1) Activity of human recombinant carbonic anhydrase 7
[7] = substrate: O=[N+]([O-])c1ccc(OP(=O)(O)O)cc1; experiment: as §1
[8] = substrate: CC(=O)Oc1ccc([N+](=O)[O-])cc1; experiment: (§2) Activity of S-glutathionylated form of human recombinant carbonic anhydrase 7
[9] = substrate: O=[N+]([O-])c1ccc(OP(=O)(O)O)cc1; experiment: as §2
[10] = substrate: O=[N+]([O-])c1ccc(OP(=O)(O)O)cc1; experiment: Ratio of Kcat to Km for human recombinant carbonic anhydrase 7
[11] = substrate: O=[N+]([O-])c1ccc(OP(=O)(O)O)cc1; experiment: Ratio of Kcat to Km for S-glutathionylated form of human recombinant carbonic anhydrase 7
[12] = substrate: CC(=O)Oc1ccc([N+](=O)[O-])cc1; experiment: (§3) Activity of human recombinant carbonic anhydrase 3
[13] = substrate: O=[N+]([O-])c1ccc(OP(=O)(O)O)cc1; experiment: as §3
[14] = substrate: CC(=O)Oc1ccc([N+](=O)[O-])cc1; experiment: (§4) Ratio of Kcat to Km for human recombinant carbonic anhydrase 3
[15] = substrate: O=[N+]([O-])c1ccc(OP(=O)(O)O)cc1; experiment: as §4

Molecule: O=[N+]([O-])c1ccc(OP(=O)(O)O)cc1
- Km (Homo sapiens [1]): 2210 µM
- kcat/Km (Homo sapiens [5]): 3.03 ×10⁴ /M/s

B1: Carbonic anhydrase 7 (Homo sapiens), P43166 (protein)
chain: MTGHHGWGYGQDDGPSHWHKLYPIAQGDRQSPINIISSQAVYSPSLQPLELSYEACMSLSITNNGHSVQVDFNDSDDRTVVTGGPLEGPYRLKQFHFHWGKKHDVGSEHTVDGKSFPSELHLVHWNAKKYSTFGEAASAPDGLAVVGVFLETGDEHPSMNRLTDALYMVRFKGTKAQFSCFNPKCLLPASRHYWTYPGSLTTPPLSESVTWIVLREPICISERQMGKFRSLLFTSEDDERIHMVNNFRPPQPLKGRVVKASFRA
- Km [6]: 750 µM
- Km [7]: 1430 µM
- Km [8]: 500 µM
- Km [9]: 970 µM
- kcat/Km [10]: 2.89 ×10⁴ /M/s
- kcat/Km [11]: 3.04 ×10⁴ /M/s

B2: Carbonic anhydrase 3 (Homo sapiens), P07451 (protein)
chain: MAKEWGYASHNGPDHWHELFPNAKGENQSPVELHTKDIRHDPSLQPWSVSYDGGSAKTILNNGKTCRVVFDDTYDRSMLRGGPLPGPYRLRQFHLHWGSSDDHGSEHTVDGVKYAAELHLVHWNPKYNTFKEALKQRDGIAVIGIFLKIGHENGEFQIFLDALDKIKTKGKEAPFTKFDPSCLFPACRDYWTYQGSFTTPPCEECIVWLLLKEPMTVSSDQMAKLRSLLSSAENEPPVPLVSNWRPPQPINNRVVRASFK
- Km [12]: 1230 µM
- Km [13]: 1340 µM
- kcat/Km [14]: 139 M⁻¹ s⁻¹
- kcat/Km [15]: 45.3 M⁻¹ s⁻¹

Other lines, results leading:

- Km (Homo sapiens [1]): 1060 µM
Molecule: CC(=O)Oc1ccc([N+](=O)[O-])cc1

- Ki [2]: 3 nM
- IC50 [3]: 170 nM
- IC50 [4]: 2910 nM
Molecule: CC(=O)Nc1nnc(S(N)(=O)=O)s1 [ACETAZOLAMIDE]
